Experimental findings from ChEMBL document CHEMBL3739385, “Stelleralides D-J and Anti-HIV Daphnane Diterpenes from Stellera chamaejasme” (J Nat Prod, 2015) are described below.

Structures are written as SMILES. Some results are limits rather than exact numbers.

For one series, the system named is MT4. As to the kind of experiment: Cytotoxicity against human MT4 cells by cellTiterGlo assay. It is filed as cell-based. An outline of the steps: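 MT4 cells are cultured in parallel with the antiviral assay and treated with compounds. Viability is read with CellTiter-Glo luminescent reagent, which quantifies ATP in metabolically active cells. CC50, the concentration reducing viable cells by 50%, is calculated from the dose-response curve.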
For orientation: ATP-based viability assays read luminescence as a measure of living cells.

The test system of series [1] is Human immunodeficiency virus 1. Nature of the series: Antiviral activity against HIV-1 NL4-3 infected in MT4 cells assessed as viral replication measured on day 4 post infection by ELISA. The class given is functional, organism-based. The following applies: Human immunodeficiency virus 1, NL4-3, MT4, 96 h. An outline of the steps: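 HIV-1 NL4-3 at MOI 0.001 infects MT4 cells in the presence of graded compound concentrations. Fresh medium with compound is added 48 h after infection to keep the cells growing. On day 4 post-infection, replication is read by p24 ELISA.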
For orientation: An ELISA detects its analyte on a solid surface through an enzyme-linked reagent.

A short description of series [2]: Selectivity index, ratio of CC50 for human MT4 cells to EC50 for HIV-1 NL4-3 infected in MT4 cells. The class given is toxicity, cell-based. Conditions: read-out: Ratio CC50/EC50.

For orientation: CC50 means the concentration at which the toxic effect on the cells reaches its halfway point. Higher therefore signals lower toxicity to the cells. The term EC50 denotes the concentration needed to bring the measured effect to its halfway point. As for `C=C(C)[C@@]12O[C@@]3(/C=C/C=C/CCCCCCCCC)O[C@@H]1[C@@H]1[C@@H]4O[C@]4(CO)[C@@H](O)[C@]4(O)C(=O)C(C)=C[C@H]4[C@@]1(O3)[C@H](C)[C@H]2OC(C)=O`, the half-maximal cytotoxic concentration (CC50) in the series with MT4 was not below 15600 nM. Besides, the EC50 in series [1] stood at 12 nM. Further, in series [2], the selectivity ratio is not below 1300.

The compound `C=C(C)[C@]12C[C@@H](COC(=O)c3ccccc3)[C@]34OC5(CCCCCCC[C@H](C)[C@@H]6[C@@H]3[C@]3(O[C@]6(C)OC3=O)[C@H](O)[C@@]3(COC(=O)CCCCCCC/C=C\C/C=C\CCCCC)O[C@H]3[C@H]4[C@H]1O5)O2` had a CC50 with MT4 not below 10800 nM. Moreover, the EC50 in series [1] was 6710 nM. Besides, the selectivity ratio in series [2] is not below 1.

In the series with MT4, `C=C(C)[C@]12C[C@@H](COC(=O)c3ccccc3)[C@@]34OC5(O[C@@H]1[C@@H]3[C@@H]1O[C@]1(CO)[C@@H](O)[C@@]1(O)[C@H]4[C@H]([C@H](C)[C@@H]1OC(=O)c1ccccc1)[C@H](C)C[C@@H](OC(=O)c1ccccc1)CCCC[C@H]5O)O2` showed a CC50 not below 11200 nM. Further, the EC50 in series [1] worked out at 0.73 nM. Moreover, the selectivity ratio in series [2] is not below 15300.

Turning to `C=C(C)[C@]1(O)C[C@@H](C)[C@@]2(O)[C@H]([C@H]1OC(=O)/C=C/C=C/CCCCCCCCC)[C@@H]1O[C@]1(CO)[C@@H](O)[C@]1(O)C(=O)C(C)=C[C@H]12`, the CC50 in the series with MT4 is not below 16600 nM. Further, the EC50 in series [1] amounted to 59 nM. For the same compound, the selectivity ratio in series [2] was not below 281.

With `C=C(C)[C@]12C[C@@H](C)[C@@]34OC(/C=C/C=C/CCCCCCCCCC)(O[C@@H]1[C@@H]3[C@@H]1O[C@]1(CO)[C@@H](O)[C@]1(O)C(=O)C(C)=C[C@H]14)O2`, the CC50 in the series on MT4 is not below 16700 nM. The concentration for a half-maximal effect (EC50) in series [1] was determined as 13 nM. Also, the selectivity ratio in series [2] was not below 1280.

For `C=C(C)[C@]12C[C@@H](COC(=O)c3ccccc3)[C@]34OC5(CCCCCCC[C@H](C)[C@@H]6[C@@H]3[C@]3(O[C@]6(C)OC3=O)[C@H](O)[C@@]3(CO)O[C@H]3[C@H]4[C@H]1O5)O2`, the 50% cytotoxic concentration (CC50) in the series on MT4 is not below 13800 nM. Moreover, the concentration for a half-maximal effect (EC50) in series [1] is 330 nM. Also, the selectivity ratio in series [2] was not below 41.

In the series with MT4, `C=C(C)[C@]12C[C@@H](COC(=O)c3ccccc3)[C@]34OC5(CCCCCCC[C@H](C)[C@@H]6[C@@H]3[C@]3(O[C@]6(C)OC3=O)[C@H](O)[C@@]3(COC(=O)CCCCCCCCCCCCCCC)O[C@H]3[C@H]4[C@H]1O5)O2` came in with a 50% cytotoxic concentration (CC50) not below 11100 nM. Besides, the 50% effective concentration (EC50) in series [1] turned out to be 590 nM. In addition, the selectivity ratio in series [2] was not below 18.

For `C=C(C)[C@@]12OC3(/C=C/C=C/CCCCCCCCCC)O[C@@H]1[C@@H]1[C@@H]4O[C@]4(CO)[C@@H](O)[C@]4(O)C(=O)C(C)=C[C@H]4[C@@]1(O3)[C@H](C)[C@H]2OC(C)=O`, in the series on MT4, the CC50 is not below 15300 nM. Moreover, in series [1], the concentration giving a half-maximal response (EC50) was 39 nM. The selectivity ratio in series [2] is not below 392.

With `C=C(C)[C@]12C[C@@H](COC(=O)c3ccccc3)[C@@]34OC5(O[C@@H]1[C@@H]3[C@@H]1O[C@]1(COC(=O)c1ccccc1)[C@@H](O)[C@@]1(O)[C@H]4[C@H]([C@H](C)[C@@H]1O)[C@H](C)CCCCCC[C@H]5O)O2`, the CC50 with MT4 is not below 12900 nM. Moreover, the EC50 in series [1] is 0.98 nM. The selectivity ratio in series [2] is not below 13200.

In the series with MT4, `C=C(C)[C@]12C[C@@H](C)[C@@]34O[C@](/C=C/C=C/CCCCCCCCC)(O[C@@H]1[C@@H]3[C@@H]1O[C@]1(CO)[C@@H](O)[C@]1(O)C(=O)C(C)=C[C@H]14)O2` gave a CC50 not below 14000 nM. Also, in series [1], the EC50 stood at 2.6 nM. In series [2], the selectivity ratio is not below 5380.

For the compound `C=C(C)[C@]12C[C@@H](COC(C)=O)[C@@]34OC5(O[C@@H]1[C@@H]3[C@@H]1O[C@]1(CO)[C@@H](O)[C@@]1(O)[C@H]4[C@H]([C@H](C)[C@@H]1OC(=O)c1ccccc1)[C@H](C)C[C@@H](OC(=O)c1ccccc1)CCCC[C@H]5O)O2`, the CC50 with MT4 was not below 12000 nM. Also, the EC50 in series [1] was 0.93 nM. The selectivity ratio in series [2] was not below 12900.

Take `C=C(C)[C@]1(O)C[C@@H](C)[C@@]2(O)[C@H]([C@H]1OC(=O)/C=C/C=C/CCCCCCCCC)[C@H](O)[C@@](O)(CO)[C@@H](O)[C@]1(O)C(=O)C(C)=C[C@H]12`: the 50% cytotoxic concentration (CC50) in the series with MT4 was not below 4400 nM. The EC50 in series [1] stood at 44 nM. Moreover, the selectivity ratio in series [2] is not below 100.

Take `C=C(C)[C@]12C[C@@H](COC(=O)c3ccccc3)[C@@]34OC5(O[C@@H]1[C@@H]3[C@@H]1O[C@]1(CO)[C@@H](O)[C@@]1(O)[C@H]4[C@H]([C@H](C)[C@@H]1OC(=O)c1ccccc1)[C@H](C)CCCCCC[C@H]5O)O2`: the CC50 with MT4 was not below 1290 nM. Besides, in series [1], the concentration for a half-maximal effect (EC50) is 0.06 nM. In series [2], the selectivity ratio is not below 21500.

Regarding `C=C(C)[C@]12C[C@@H](C)[C@@]34OC5(CCCCCCC[C@@H](C)[C@H]6[C@H](C)[C@H](OC(=O)c7ccccc7)[C@@](O)([C@H](O)[C@@]7(CO)O[C@H]7[C@H]3[C@H]1O5)[C@@H]64)O2`, in the series on MT4, the CC50 was not below 15700 nM. Moreover, the EC50 in series [1] worked out at 1.1 nM. In addition, in series [2], the selectivity ratio is not below 14300.

As to `C=C(C)[C@]12C[C@@H](C)[C@]34O[C@]5(CCCCCCC[C@H](C)[C@@H]6[C@@H]3[C@]3(O[C@]6(C)OC3=O)[C@H](O)[C@@]3(CO)O[C@H]3[C@H]4[C@H]1O5)O2`, the CC50 in the series on MT4 was not below 18300 nM. Also, in series [1], the 50% effective concentration (EC50) was found to be 1120 nM. In series [2], the selectivity ratio is not below 16.

`C=C(C)[C@@]1(O)[C@H](OC(=O)/C=C/C=C/CCCCCCCCC)[C@@H]2[C@@H]3O[C@]3(CO)[C@@H](O)[C@]3(O)C(=O)C(C)=C[C@H]3[C@@]2(O)[C@H](C)[C@H]1OC(C)=O` displayed a CC50 in the series with MT4 not below 15200 nM. In addition, the concentration for a half-maximal effect (EC50) in series [1] worked out at 44 nM. The selectivity ratio in series [2] was not below 345.

Compound `C=C(C)[C@]12C[C@@H](COC(=O)c3ccccc3)[C@@]34OC5(CCCCCCC[C@@H](C)[C@H]6[C@H](C)C(=O)[C@@](O)([C@H](O)[C@@]7(CO)O[C@H]7[C@H]3[C@H]1O5)[C@@H]64)O2` had a CC50 in the series with MT4 not below 15300 nM. Moreover, the concentration giving a half-maximal response (EC50) in series [1] stood at 48 nM. Moreover, the selectivity ratio in series [2] is not below 318.

`C=C(C)[C@@]12OC3(/C=C/C=C/CCCCCCCCCC)O[C@@H]1[C@@H]1[C@@H]4O[C@]4(CO)[C@@H](O)[C@]4(O)C(=O)C(C)=C[C@H]4[C@@]1(O3)[C@H](C)[C@H]2O` yielded a CC50 in the series on MT4 not below 16300 nM. Also, the concentration giving a half-maximal response (EC50) in series [1] is 120 nM. The selectivity ratio in series [2] was not below 135.

In the series on MT4, `C=C(C)[C@]12C[C@@H](C)[C@@]34O[C@](CCCCCCCCC)(O[C@@H]1[C@@H]3[C@@H]1O[C@]1(CO)[C@@H](O)[C@]1(O)C(=O)C(C)=C[C@H]14)O2` [SIMPLEXIN] came in with a CC50 not below 18800 nM. Besides, in series [1], the EC50 was determined as 47 nM. Also, the selectivity ratio in series [2] was not below 400.

Turning to `Cc1cn([C@H]2C[C@H](N=[N+]=[N-])[C@@H](CO)O2)c(=O)[nH]c1=O` [ZIDOVUDINE], the CC50 in the series on MT4 was not below 3740 nM.
